Experimental data as given in ChEMBL document CHEMBL1137875, “The identification and optimization of 2,4-diketobutyric acids as flap endonuclease 1 inhibitors” (Bioorg Med Chem Lett, 2004).

Experiments:
[1] = biological target: T1, DNA excision repair protein ERCC-5 (Homo sapiens, UniProt P28715); experiment: Concentration required for 50% inhibition of Xeroderma pigmentosum G
T1 sequence (P28715 whole entry): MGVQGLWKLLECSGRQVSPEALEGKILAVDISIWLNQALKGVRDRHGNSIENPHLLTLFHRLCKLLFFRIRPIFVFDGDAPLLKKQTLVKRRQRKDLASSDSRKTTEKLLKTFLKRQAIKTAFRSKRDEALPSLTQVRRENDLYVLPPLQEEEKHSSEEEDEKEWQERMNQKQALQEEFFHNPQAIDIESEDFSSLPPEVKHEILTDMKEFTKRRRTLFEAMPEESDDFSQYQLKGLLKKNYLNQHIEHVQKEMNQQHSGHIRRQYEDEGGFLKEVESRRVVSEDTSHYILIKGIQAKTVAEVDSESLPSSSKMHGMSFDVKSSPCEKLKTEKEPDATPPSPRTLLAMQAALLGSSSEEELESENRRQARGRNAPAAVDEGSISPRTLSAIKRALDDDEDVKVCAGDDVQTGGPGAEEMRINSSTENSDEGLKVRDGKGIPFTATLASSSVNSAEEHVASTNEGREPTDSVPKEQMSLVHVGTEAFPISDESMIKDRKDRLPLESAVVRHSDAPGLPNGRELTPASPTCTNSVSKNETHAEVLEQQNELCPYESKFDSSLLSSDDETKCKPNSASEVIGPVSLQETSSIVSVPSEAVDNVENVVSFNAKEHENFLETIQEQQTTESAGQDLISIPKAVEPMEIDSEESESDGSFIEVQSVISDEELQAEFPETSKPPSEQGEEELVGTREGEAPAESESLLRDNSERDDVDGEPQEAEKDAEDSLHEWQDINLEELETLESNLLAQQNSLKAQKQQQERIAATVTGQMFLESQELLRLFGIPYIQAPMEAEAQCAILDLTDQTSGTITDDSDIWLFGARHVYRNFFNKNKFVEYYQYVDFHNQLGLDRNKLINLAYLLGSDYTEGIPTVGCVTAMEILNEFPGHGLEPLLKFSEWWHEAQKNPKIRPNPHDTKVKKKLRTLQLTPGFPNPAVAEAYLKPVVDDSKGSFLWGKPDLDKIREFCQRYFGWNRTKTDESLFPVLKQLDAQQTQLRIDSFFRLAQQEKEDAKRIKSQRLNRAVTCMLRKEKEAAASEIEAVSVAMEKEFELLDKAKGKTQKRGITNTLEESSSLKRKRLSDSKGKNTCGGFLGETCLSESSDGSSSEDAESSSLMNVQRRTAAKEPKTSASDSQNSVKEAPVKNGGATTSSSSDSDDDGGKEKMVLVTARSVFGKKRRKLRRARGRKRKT
In short: (§1)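 Fluorescence nuclease assay with 5 pmol BVT substrate in buffer at pH 8.0 containing 10 mM MgCl₂, 0.5 mM 2-mercaptoethanol, BSA and circular plasmid. Enzyme was 180 U FEN1 or 50 ng XPG. Reactions ran 90 min at room temperature and were stopped with 0.025% SDS/12.5 mM EDTA. Fluorescence was read at 485 nm excitation/538 nm emission.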

[2] = biological target: Flap endonuclease 1 (Homo sapiens, UniProt P39748); experiment: Concentration required for 50% inhibition of Flap endonuclease-1; in short: as §1
Sequence of Flap endonuclease 1 (P39748 whole entry): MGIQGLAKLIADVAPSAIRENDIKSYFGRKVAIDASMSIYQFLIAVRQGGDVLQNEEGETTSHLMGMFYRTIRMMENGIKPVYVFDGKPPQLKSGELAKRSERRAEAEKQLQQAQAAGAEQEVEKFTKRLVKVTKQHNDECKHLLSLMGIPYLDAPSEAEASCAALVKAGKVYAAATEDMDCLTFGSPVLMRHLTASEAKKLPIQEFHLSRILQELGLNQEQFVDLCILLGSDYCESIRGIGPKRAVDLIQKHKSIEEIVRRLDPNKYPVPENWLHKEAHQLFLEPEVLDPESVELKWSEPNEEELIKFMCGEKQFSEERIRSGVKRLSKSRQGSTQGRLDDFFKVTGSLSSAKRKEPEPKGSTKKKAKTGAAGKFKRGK

O=C(O)C(=O)CC(=O)c1ccco1
IC50 [1]: 41 µM | IC50 [2]: 64.2 µM

O=C(CC(=O)c1nnn[nH]1)c1ccc(Oc2ccccc2)cc1
IC50 [1]: 97 µM | IC50 [2]: 63.2 µM

C=C(CC(=O)c1ccc(Oc2ccccc2)cc1)C(=O)O
IC50 [1]: > 100 µM | IC50 [2]: > 100 µM

O=C(O)C(=O)Cc1ncc(-c2ccccc2)s1
IC50 [1]: 31.7 µM | IC50 [2]: 46.4 µM

O=C(CC(=O)c1cc(=O)[nH]o1)c1ccc(Oc2ccccc2)cc1
IC50 [1]: > 100 µM | IC50 [2]: > 100 µM

O=C(O)C(=O)CC(=O)c1ccc(-c2ccccc2)s1
IC50 [1]: 1.85 µM | IC50 [2]: 7.65 µM

COc1ccc(-c2ccc(Cl)c(C(=O)CC(=O)C(=O)O)c2)cc1
IC50 [1]: 0.57 µM | IC50 [2]: 0.19 µM

O=C(O)C(=O)CC(=O)c1ccc(-c2ccc(OC(F)(F)F)cc2)s1
IC50 [1]: 0.31 µM | IC50 [2]: 0.44 µM

O=C(O)C(=O)CC(=O)c1ccc(-c2ccc(Cl)cc2)o1
IC50 [1]: 0.98 µM | IC50 [2]: 10.8 µM

O=C(O)C(=O)CC(=O)c1ccc(-c2ccc(Cl)cc2)cc1Cl
IC50 [1]: 1.77 µM | IC50 [2]: 0.41 µM

O=C(O)C(=O)CC(=O)c1cccs1
IC50 [1]: 38.7 µM | IC50 [2]: 10.1 µM

O=C(O)C(=O)CC(=O)c1cccc(Cl)c1
IC50 [1]: 13.1 µM | IC50 [2]: 6.96 µM

O=C(O)C(=O)CC(=O)c1c(Cl)cccc1Cl
IC50 [1]: > 100 µM | IC50 [2]: 37.9 µM

O=C(O)C(=O)CC(=O)c1ccc(-c2ccccc2Cl)o1
IC50 [1]: 1.85 µM | IC50 [2]: 12.2 µM

CC(C)(C)c1ccc(-c2ccc(C(=O)CC(=O)C(=O)O)o2)cc1
IC50 [1]: 3.13 µM | IC50 [2]: 13.5 µM

COc1ccc(-c2cccc(C(=O)CC(=O)C(=O)O)c2)cc1
IC50 [1]: 1.59 µM | IC50 [2]: 1.36 µM

O=C(O)C(=O)CC(=O)c1ccc(Oc2ccccc2)cc1
IC50 [1]: 1.87 µM | IC50 [2]: 1.75 µM

O=C(O)C(=O)CC(=O)c1cccc(-c2ccccc2)c1
IC50 [1]: 3.24 µM | IC50 [2]: 3.62 µM

O=C(O)C(=O)CC(=O)c1cccc(Cl)c1Cl
IC50 [1]: 22.1 µM | IC50 [2]: 17.7 µM

Cc1ccccc1C(=O)CC(=O)C(=O)O
IC50 [1]: 54.5 µM | IC50 [2]: 12.9 µM

O=C(O)C(=O)CC(=O)c1cccc(Oc2ccccc2)c1
IC50 [1]: 5.44 µM | IC50 [2]: 7.31 µM

O=C(O)C(=O)CC(=O)c1ccc(Cl)cc1Cl
IC50 [1]: 9.85 µM | IC50 [2]: 5.53 µM

O=C(O)C(=O)CC(=O)c1cc(Cl)ccc1Cl
IC50 [1]: 7 µM | IC50 [2]: 1.82 µM

O=C(O)C(=O)CC(=O)c1cc(-c2ccccc2)ccc1Cl
IC50 [1]: 1.13 µM | IC50 [2]: 0.33 µM

O=C(O)C(=O)CC(=O)c1ccccc1
IC50 [1]: 75.4 µM | IC50 [2]: 24.9 µM

O=C(O)C(=O)CC(=O)c1ccc(-c2ccccc2)cc1
IC50 [1]: 1.6 µM | IC50 [2]: 3.5 µM

O=C(CC(=O)c1nnn[nH]1)c1ccc(-c2ccccc2)cc1
IC50 [1]: > 100 µM | IC50 [2]: > 100 µM

CCOc1ccc(-c2ccc(C(=O)CC(=O)C(=O)O)o2)cc1
IC50 [1]: 1.4 µM | IC50 [2]: 11.3 µM

COc1ccc(Cn2nnnc2C(=O)CC(=O)c2ccc(-c3ccccc3)cc2)cc1
IC50 [1]: 52.4 µM | IC50 [2]: 34.3 µM

O=C(O)C(=O)CC(=O)c1ccc(-c2ccc(Cl)c(F)c2)s1
IC50 [1]: 0.9 µM | IC50 [2]: 0.57 µM

O=C(O)C(=O)CC(=O)c1ccccc1Cl
IC50 [1]: 38.1 µM | IC50 [2]: 3.51 µM

O=C(O)C(=O)CC(=O)c1ccccc1F
IC50 [1]: 78.5 µM | IC50 [2]: 14.5 µM

O=C(c1ccc(Oc2ccccc2)cc1)c1ncc2cccnc2c1O
IC50 [1]: > 100 µM | IC50 [2]: 29 µM

O=C(O)C(=O)CC(=O)c1ccc(Cl)cc1
IC50 [1]: 12.7 µM | IC50 [2]: 19.3 µM

O=C(O)C(=O)CC(=O)c1ccc(-c2ccccc2)o1
IC50 [1]: 1.81 µM | IC50 [2]: 1.66 µM
